# Active and inactive are the calls of the source.
# Columns and labels:
# [1] = Plasma protein binding in rat at 3 mg/kg, po; format: ADME, organism-based; set-up: dose 3 mg/kg, route oral; details: read-out: PPB (converted)
# [2] = Apparent permeability of the compound; format: ADME; details: not told
# How it was run: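 Artificial membrane permeability: donor holds 10 mM sample in pH 7.05 phosphate buffer with 0.5% hydroxypropylcyclodextrin. Membrane is 1.8% phosphatidylcholine and 1% cholesterol in decane. Donor and acceptor concentrations measured by LCMS after 3 h at room temperature; permeability expressed in nm/s.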
# Brain [3] = test: Brain tissue binding in rat at 3 mg/kg, po; format: ADME, organism-based; set-up: dose 3 mg/kg, route oral; details: in vivo
# [4] = Clearance in rat at 3 mg/kg, po; format: ADME, organism-based; set-up: dose 3 mg/kg, route oral; details: in vivo
# How it was run: (§1)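 Rats dosed orally at 3 mg/kg; blood sampled via the hepatic portal vein and heart. Estimated clearance derived from in vivo hepatic extraction, taking rat liver blood flow as 85 (mL/min)/kg.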
# in vivo = details: rat, brain and blood, po, 3 mg/kg
# Rattus norvegicus [5] = test: Neurotoxicity in Lister Hooded rat assessed proconvulsant effect at 150 mg/kg, ip by MEST test; format: toxicity, organism-based; set-up: dose 150 mg/kg, route intraperitoneal; details: in vivo
# How it was run: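 Male Lister Hooded rats pretreated with compound, saline vehicle or picrotoxin 30 min before corneal electroshock (CC50 about 60–70 mA, 0.1 ms); tonic and tonic-clonic seizure threshold scored; brain concentrations taken from satellite rats sampled right after testing.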
# [6] = Kinetic solubility of the compound in phosphate buffered saline of pH 7.4; format: physicochemical
# How it was run: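 Kinetic solubility: 10 mM DMSO stock, 5 μL diluted to 100 μL with pH 7.4 phosphate-buffered saline, equilibrated 1 h at room temperature, filtered, filtrate quantified by calibrated flow-injection chemiluminescent nitrogen detection.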
# [7] = (§2) AUC ( 0 to t) in rat at 3 mg/kg, po; format: ADME, organism-based, Plasma; set-up: dose 3 mg/kg, route oral; details: plasma
# Brain [8] = test: Drug level in Lister Hooded rat assessed per gram of tissue at 150 mg/kg, ip; format: ADME, organism-based; set-up: dose 150 mg/kg, route intraperitoneal; details: in vivo
# How it was run: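 Male Lister Hooded rats pretreated 30 min before the maximal electroshock threshold test with compound or saline vehicle; picrotoxin served as positive control. Corneal current applied, CC50 about 60-70 mA, 0.1 ms. Brain levels measured in satellite rats sampled immediately after testing.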
# Glutamate receptor 2 [9] = molecular target: T1, Glutamate receptor 2 (Homo sapiens, UniProt P42262); test: Allosteric modulation of human recombinant GluA2 receptor flip isoform expressed in HEK293 cells assessed as potentiation of glutamate-induced calcium influx by Fluo-4/FLIPR method; format: cell-based
# How it was run: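 Stable GluA2 flip (unedited) cell line grown in DMEM/F12 with 10% FBS and seeded to confluence 2-3 days before use. Cells washed in HEPES buffer (pH 7.3) and loaded with 2 μM Fluo-4 AM for 60 min at room temperature. On FLIPR, compound was added 5 min before 100 μM glutamate. pEC50 and asymptotic maximum are relative to the maximal response to cyclothiazide, n ≥ 3.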
# [10] = Inhibition of human CYP450 by fluorescence assay; format: ADME
# How it was run: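 Recombinant human CYP1A2, 2C9, 2C19, 2D6 and 3A4 bactosomes (0.1 mg/mL protein) preincubated 10 min at 37 °C in 50 mM potassium phosphate pH 7.4 with test compound (0.1–10 μM, methanol 3–4.5% final) and fluorogenic probe: ethoxyresorufin 0.5 μM (1A2), FCA 50 μM (2C9), BMC 10 μM (2C19), MMC 10 μM (2D6), DEF 1 μM or 7-BQ 25 μM (3A4). NADPH-regenerating system added; fluorescent metabolite read 10 min; rate as % control; IC50 fitted; triplicate.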
# Glutamate receptor 2 [11] = molecular target: T1, Glutamate receptor 2; test: Allosteric modulation of human recombinant GluA2 receptor flip isoform expressed in HEK293 cells assessed as potentiation of glutamate-induced calcium influx by Fluo-4/FLIPR method relative to cyclothiazide; format: cell-based
# How it was run: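 Stable GluA2 flip (unedited) cells seeded to confluence 2-3 days before assay; washed in HEPES buffer (145 NaCl, 5 KCl, 2 CaCl2, 1 MgCl2, 5.5 glucose, pH 7.3), loaded with 2 μM Fluo4-AM 60 min at room temperature. FLIPR dual addition: compound 5 min before 100 μM glutamate; fluorescence rise expressed against maximal cyclothiazide response, fitted pEC50 and Asym max; n ≥ 3.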
# [12] = Distribution coefficient, log D of the compound; format: physicochemical; details: octanol/water
# [13] = Cmax in rat at 3 mg/kg, po; format: ADME, organism-based; set-up: dose 3 mg/kg, route oral; details: in vivo
# Rattus norvegicus [14] = test: Cognitive enhancing effect in Wistar rat assessed as reversal of scopolamine-induced amnesic deficit at 10 to 30 mg/kg, ip by passive avoidance test
# Cytochrome P450 2C19 = Cytochrome P450 2C19 (Homo sapiens, UniProt P33261); test: Inhibition of human CYP2C19 by fluorescence assay; format: ADME
# How it was run: (§3)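 Recombinant human CYP bactosomes (0.1 mg/mL) in 50 mM potassium phosphate pH 7.4, preincubated 10 min at 37 °C with test compound (0.1-10 μM, 7 concentrations) and fluorogenic substrate. Substrates: ethoxyresorufin 0.5 μM (1A2), FCA 50 μM (2C9), BMC 10 μM (2C19), MMC 10 μM (2D6), DEF 1 μM or 7-BQ 25 μM (3A4). Reaction started with NADPH regenerating system; metabolite formation read over 10 min. IC50 from percent of control rate; miconazole control; triplicate.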
# Cytochrome P450 2D6 = Cytochrome P450 2D6 (Homo sapiens, UniProt P10635); test: Inhibition of human CYP2D6 by fluorescence assay; format: ADME; how it was run: as §3
# [15] = Cmax in rat blood at 3 mg/kg, po; format: ADME, organism-based; set-up: dose 3 mg/kg, route oral; details: whole blood
# Cytochrome P450 1A2 = molecular target: T2, Cytochrome P450 1A2 (Homo sapiens, UniProt P05177); test: Inhibition of human CYP1A2 by fluorescence assay; format: ADME; how it was run: as §3
# T2 sequence (P05177 whole entry): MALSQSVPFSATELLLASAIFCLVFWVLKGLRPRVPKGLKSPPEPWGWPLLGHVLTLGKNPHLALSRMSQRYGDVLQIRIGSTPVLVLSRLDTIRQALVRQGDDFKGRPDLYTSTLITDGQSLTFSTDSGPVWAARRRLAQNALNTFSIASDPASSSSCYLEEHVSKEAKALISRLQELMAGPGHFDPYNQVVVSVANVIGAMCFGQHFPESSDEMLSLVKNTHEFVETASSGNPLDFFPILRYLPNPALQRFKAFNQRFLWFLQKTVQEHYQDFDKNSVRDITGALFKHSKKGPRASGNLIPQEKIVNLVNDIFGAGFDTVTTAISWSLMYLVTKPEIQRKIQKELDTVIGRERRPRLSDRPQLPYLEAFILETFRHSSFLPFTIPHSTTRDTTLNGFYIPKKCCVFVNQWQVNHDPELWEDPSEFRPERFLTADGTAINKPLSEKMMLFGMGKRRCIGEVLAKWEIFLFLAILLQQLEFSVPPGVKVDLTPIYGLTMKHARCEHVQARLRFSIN
# [16] = Blood Clearance in rat at 3 mg/kg, po; format: ADME, organism-based; set-up: dose 3 mg/kg, route oral; details: whole blood; how it was run: as §1
# [17] = AUC (0 to t) in rat blood at 3 mg/kg, po; format: ADME, organism-based; set-up: dose 3 mg/kg, route oral; details: whole blood
# Cytochrome P450 3A4 = Cytochrome P450 3A4 (Homo sapiens, UniProt P08684); test: Inhibition of human CYP3A4 by fluorescence assay; format: ADME; how it was run: as §3
# Cytochrome P450 2C9 = Cytochrome P450 2C9 (Homo sapiens, UniProt P11712); test: Inhibition of human CYP2C9 by fluorescence assay; format: ADME; how it was run: as §3
# [18] = Distribution coefficient, log D of the compound at pH 7.4; format: physicochemical; details: octanol/water
# Brain [19] = test: Drug level in Lister Hooded rat assessed per gram of tissue at 3 mg/kg, ip; format: ADME, organism-based; set-up: dose 3 mg/kg, route intraperitoneal; details: in vivo
# How it was run: (§4)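 Male Lister Hooded rats (n = 9-12/group) tested for reversal of a 24 h delay-induced deficit in novel object recognition. Significant doses flagged. Brain concentrations measured in the study animals at the end of the test.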
# Brain [20] = test: Drug level in Lister Hooded rat assessed per gram of tissue at 1 mg/kg, ip; format: ADME, organism-based; set-up: dose 1 mg/kg, route intraperitoneal; details: in vivo; how it was run: as §4
# Brain [21] = test: Drug level in Lister Hooded rat assessed per gram of tissue at 10 mg/kg, ip; format: ADME, organism-based; set-up: dose 10 mg/kg, route intraperitoneal; details: in vivo; how it was run: as §4
# Rattus norvegicus [22] = test: Cognitive enhancing effect in Wistar rat assessed as reversal of scopolamine-induced amnesic deficit at 30 mg/kg, ip by passive avoidance test
# Brain [23] = test: Drug level in Lister Hooded rat assessed per gram of tissue at 0.3 mg/kg, ip; format: ADME, organism-based; set-up: dose 0.3 mg/kg, route intraperitoneal; details: in vivo; how it was run: as §4
# Rattus norvegicus [24] = test: as §2; format: ADME, organism-based, Plasma; set-up: dose 3 mg/kg, route oral; details: in vivo
# Sequence of Cytochrome P450 2C9 (P11712 whole entry): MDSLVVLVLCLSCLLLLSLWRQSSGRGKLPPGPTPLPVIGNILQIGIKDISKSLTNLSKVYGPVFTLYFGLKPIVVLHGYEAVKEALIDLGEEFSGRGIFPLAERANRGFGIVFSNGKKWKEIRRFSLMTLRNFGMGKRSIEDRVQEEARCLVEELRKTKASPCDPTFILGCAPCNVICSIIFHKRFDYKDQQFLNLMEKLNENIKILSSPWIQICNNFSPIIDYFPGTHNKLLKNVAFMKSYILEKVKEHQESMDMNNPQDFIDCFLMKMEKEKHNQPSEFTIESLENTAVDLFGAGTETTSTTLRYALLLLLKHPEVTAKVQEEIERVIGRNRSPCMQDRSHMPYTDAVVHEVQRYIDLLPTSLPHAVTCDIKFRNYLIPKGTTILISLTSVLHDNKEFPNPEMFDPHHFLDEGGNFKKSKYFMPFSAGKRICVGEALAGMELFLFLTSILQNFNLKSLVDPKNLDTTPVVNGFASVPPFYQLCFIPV
# Sequence of Cytochrome P450 2C19 (P33261 whole entry): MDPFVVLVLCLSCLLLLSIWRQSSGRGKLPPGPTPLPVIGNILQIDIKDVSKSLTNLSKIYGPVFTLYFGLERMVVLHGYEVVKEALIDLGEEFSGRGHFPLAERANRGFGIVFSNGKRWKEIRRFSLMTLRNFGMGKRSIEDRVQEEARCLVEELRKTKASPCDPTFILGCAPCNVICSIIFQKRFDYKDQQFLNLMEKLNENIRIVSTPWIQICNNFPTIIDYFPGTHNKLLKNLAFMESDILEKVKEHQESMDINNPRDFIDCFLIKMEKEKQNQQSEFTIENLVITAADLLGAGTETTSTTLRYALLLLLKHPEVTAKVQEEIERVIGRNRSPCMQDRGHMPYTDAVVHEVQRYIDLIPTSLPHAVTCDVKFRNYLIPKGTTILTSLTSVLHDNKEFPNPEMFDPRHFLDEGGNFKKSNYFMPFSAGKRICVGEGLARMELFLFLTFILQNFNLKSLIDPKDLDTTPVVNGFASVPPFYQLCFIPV
# Sequence of Cytochrome P450 2D6 (P10635 whole entry): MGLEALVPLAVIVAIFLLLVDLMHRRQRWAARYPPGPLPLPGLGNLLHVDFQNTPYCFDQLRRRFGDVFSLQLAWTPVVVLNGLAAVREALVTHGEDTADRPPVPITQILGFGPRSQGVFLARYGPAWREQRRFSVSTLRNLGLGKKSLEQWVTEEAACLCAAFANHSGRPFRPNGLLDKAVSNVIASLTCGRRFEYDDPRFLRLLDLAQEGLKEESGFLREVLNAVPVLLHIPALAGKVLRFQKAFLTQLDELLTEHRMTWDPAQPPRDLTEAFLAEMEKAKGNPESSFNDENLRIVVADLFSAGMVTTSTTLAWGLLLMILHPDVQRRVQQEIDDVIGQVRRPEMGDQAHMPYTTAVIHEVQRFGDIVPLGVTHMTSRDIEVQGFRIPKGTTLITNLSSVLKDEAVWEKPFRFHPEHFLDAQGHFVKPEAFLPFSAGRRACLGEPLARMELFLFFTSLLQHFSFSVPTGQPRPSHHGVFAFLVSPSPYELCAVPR
# T1 sequence (P42262 whole entry, canonical isoform): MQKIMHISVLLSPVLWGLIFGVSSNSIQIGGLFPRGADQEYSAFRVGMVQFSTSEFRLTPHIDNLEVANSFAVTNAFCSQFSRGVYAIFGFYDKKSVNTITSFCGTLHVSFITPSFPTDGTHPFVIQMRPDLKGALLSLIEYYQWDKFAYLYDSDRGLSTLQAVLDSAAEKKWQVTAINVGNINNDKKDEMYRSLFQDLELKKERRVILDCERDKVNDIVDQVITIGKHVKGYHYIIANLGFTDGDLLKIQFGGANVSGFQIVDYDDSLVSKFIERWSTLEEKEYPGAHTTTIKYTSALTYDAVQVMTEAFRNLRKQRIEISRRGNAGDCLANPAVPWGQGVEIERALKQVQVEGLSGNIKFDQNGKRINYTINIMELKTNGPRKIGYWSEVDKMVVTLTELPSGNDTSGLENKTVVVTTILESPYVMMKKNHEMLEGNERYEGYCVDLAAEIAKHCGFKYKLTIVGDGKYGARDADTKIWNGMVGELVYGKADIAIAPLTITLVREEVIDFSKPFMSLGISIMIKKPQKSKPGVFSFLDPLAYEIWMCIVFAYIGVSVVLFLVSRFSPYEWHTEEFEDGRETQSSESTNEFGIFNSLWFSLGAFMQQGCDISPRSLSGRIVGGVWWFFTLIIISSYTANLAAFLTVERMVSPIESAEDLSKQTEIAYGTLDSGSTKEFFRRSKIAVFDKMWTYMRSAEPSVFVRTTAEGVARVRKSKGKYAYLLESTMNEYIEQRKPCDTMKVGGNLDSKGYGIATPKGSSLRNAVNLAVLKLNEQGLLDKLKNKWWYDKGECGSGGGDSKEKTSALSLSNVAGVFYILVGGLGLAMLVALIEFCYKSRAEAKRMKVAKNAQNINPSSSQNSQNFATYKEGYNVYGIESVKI
# Sequence of Cytochrome P450 3A4 (P08684 whole entry): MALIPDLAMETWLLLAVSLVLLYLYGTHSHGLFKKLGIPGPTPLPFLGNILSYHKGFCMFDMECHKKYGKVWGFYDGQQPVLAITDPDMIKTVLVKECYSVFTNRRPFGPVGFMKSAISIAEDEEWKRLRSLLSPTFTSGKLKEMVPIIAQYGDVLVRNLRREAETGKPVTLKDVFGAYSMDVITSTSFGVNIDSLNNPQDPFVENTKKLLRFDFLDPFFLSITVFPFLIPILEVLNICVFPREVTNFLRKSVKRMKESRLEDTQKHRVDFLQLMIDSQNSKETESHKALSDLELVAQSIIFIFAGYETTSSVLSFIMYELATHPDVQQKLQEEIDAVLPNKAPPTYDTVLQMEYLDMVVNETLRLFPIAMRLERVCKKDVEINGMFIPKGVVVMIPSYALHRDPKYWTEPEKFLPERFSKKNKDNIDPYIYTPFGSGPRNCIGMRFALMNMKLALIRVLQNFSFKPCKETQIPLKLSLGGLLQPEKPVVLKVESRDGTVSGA
SMILES,fraction unbound [1],Papp [2] [×10⁻⁶ cm/s],Brain tissue binding (% bound) (Brain [3]) [%],Kp (in vivo),Activity (Rattus norvegicus [5]),solubility kinetic [6] [µg/mL],Drug uptake (Brain [8]) [ng/g],EC50 (Glutamate receptor 2 [9]) [µM],Activity (Glutamate receptor 2 [11]) [%],logD [12],Cmax [13] [ng/mL],IC50 (Cytochrome P450 2C19) [µM],IC50 (Cytochrome P450 2D6) [µM],Cmax [15] [ng/mL],IC50 (Cytochrome P450 1A2) [µM],CL/F [16] [mL/min/kg],AUC(0-t) [17] [ng·h/mL],IC50 (Cytochrome P450 3A4) [µM],IC50 (Cytochrome P450 2C9) [µM],logD [18],other results
CS(=O)(=O)NCc1ccc(-n2nc(C(F)(F)F)c3c2CCCC3)cc1,0.021,33.5,99.2,1.6,Non-toxic,103,5074,7.94,112,2.5,197,–,–,–,–,–,–,–,–,–,CL/F [4]: 43 mL/min/kg; AUC(0-t) [7]: 416 ng·h/mL; IC50 [10]: > 10 µM
O=C(c1ccc(-n2nc(C(F)(F)F)c3c2CCCC3)cc1)N1CCOCC1,0.026,45.5,96.8,1.2,Non-toxic,123,7168,> 20,81,3.1,586,–,–,–,–,–,–,–,–,–,CL/F [4]: 14 mL/min/kg; AUC(0-t) [7]: 1980 ng·h/mL; Activity (Rattus norvegicus [14]): inactive; IC50 [10]: > 10 µM
CN1CCc2c(C(F)(F)F)nn(-c3ccc(CN4CCCC4=O)cc3)c2C1,0.142,43,63,–,–,93,–,39.8,102,–,–,> 10,> 10,131,> 10,22,294,> 10,> 10,2,–
O=C(c1ccc(-n2nc(C(F)(F)F)c3c2COCC3)cc1)N1CCCC1,0.067,49,95.5,–,–,104,–,100,75,–,–,> 10,> 10,225,> 10,13,733,> 10,> 10,2.6,–
O=C(c1ccc(-n2nc(C(F)(F)F)c3c2CCOC3)cc1)N1CCCC1,0.137,49.5,88.4,–,Non-toxic,192,22525,> 20,81,–,–,> 10,> 10,551,> 10,6,1330,> 10,> 10,2.4,Drug uptake (Brain [19]): 983 ng/g; Drug uptake (Brain [20]): 228 ng/g; Drug uptake (Brain [21]): 2609 ng/g; Activity (Rattus norvegicus [14]): Active
O=C1CCCN1Cc1ccc(-n2nc(C(F)(F)F)c3c2CCOC3)cc1,0.16,47,87.9,–,–,215,–,10,138,–,–,> 8,> 8,808,> 8,41,972,> 8,> 8,2.4,–
O=C1CCCN1Cc1c(F)cc(-n2nc(C(F)(F)F)c3c2CCOC3)cc1F,0.064,47,96.3,–,Non-toxic,207,8988,20,120,–,–,> 10,> 10,76,> 10,22,481,> 10,> 10,2.5,Activity (Rattus norvegicus [22]): Active; Drug uptake (Brain [19]): 386 ng/g; Drug uptake (Brain [20]): 79 ng/g; Drug uptake (Brain [21]): 1413 ng/g; Drug uptake (Brain [23]): 22 ng/g
CN(C)C(=O)c1ccc(-n2nc(C(F)(F)F)c3c2CCCC3)cc1,0.048,–,98.2,1.3,–,138,–,25.1,94,3,50,–,6,–,–,–,–,–,–,–,AUC (Rattus norvegicus [24]): 78 ng·h/mL

# Reference: ChEMBL document CHEMBL1649062, “Integration of lead optimization with crystallography for a membrane-bound ion channel target: discovery of a new class of AMPA receptor positive allosteric modulators” (J Med Chem, 2011)
